Laboratory results: ChEMBL document CHEMBL1130388, “Synthesis of racemic 6,7,8,9-tetrahydro-3-hydroxy-1H-1-benzazepine-2,5-diones as antagonists of N-methyl-d-aspartate (NMDA) and alpha-amino-3-hydroxy-5-methylisoxazole-4-propionic acid (AMPA) receptors” (J Med Chem, 1997)

Key:
[1] = target: Glutamate NMDA receptor (Rattus norvegicus) (UniProt P35439+Q00959+Q00960+Q00961+Q62645+Q8VHN2+Q9R1M7); test: Inhibition of N-methyl-D-aspartate glutamate receptor was measured in oocytes expressing cloned rat brain receptor subunits (NR1A/2C); type: cell-based; conditions: Oocyte
Summary of the method: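 Xenopus oocytes expressing cloned rat NR1A/2C subunits, voltage-clamped at -70 mV. Currents were evoked by 1 μM glycine plus 100 μM glutamate. The apparent dissociation constant (Kb) was calculated from current inhibition assuming simple competitive antagonism, and reported with 95% confidence intervals adjusted to the linear scale.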

[2] = Selectivity index measured as the kb ratio of AMPA to that of NMDA.
Summary of the method: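 Steady-state selectivity index: Kb at AMPA receptors (rat cortex poly(A)+ RNA oocytes, 10 μM AMPA) divided by Kb at NR1A/2C NMDA receptors (1 μM glycine, 100 μM glutamate), both from oocyte current inhibition at -70 mV.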

[3] = target: Glutamate receptor ionotropic, AMPA (Rattus norvegicus) (UniProt P19491+P19492+P19493+P19490); test: Inhibition of Ionotropic glutamate receptor AMPA-preferring non-NMDA receptors was measured in oocytes expressing rat brain poly(A)+ RNA isolated from the cerebral cortex.; type: cell-based; conditions: Oocyte
[4] = target: Glutamate receptor ionotropic, NMDA 1 (Rattus norvegicus, UniProt P35439); test: Antagonism of N-methyl-D-aspartate glutamate receptor 1 sites using [3H]DCKA as a radioligand

Kb [1] [nM] | Selectivity index [2] | Kb [3] [nM] | IC50 [4] [nM] | SMILES
740 | 31 | 23000 | – | O=c1cc(O)c2c([nH]c1=O)CCCC2
2800 | 75 | – | – | O=c1cc(O)c2c([nH]c1=O)C1CCC2C1 (stereo unspecified)
260 | 300 | 79000 | – | O=c1cc(O)c2c([nH]c1=O)C1CCC2CC1

Second part, the compound before the results:

SMILES | Kb [1] [nM] | Selectivity index [2] | Kb [3] [nM] | IC50 [4] [nM]
O=c1cc(O)c2c([nH]c1=O)C[C@H](Cl)[C@@H](Cl)C2 | 42 | 19 | 780 | 130
CCC1c2c(O)cc(=O)c(=O)[nH]c2C[C@H](Cl)[C@H]1Cl (stereo partly specified) | 2.8 | 260 | 720 | –
CC1c2c(O)cc(=O)c(=O)[nH]c2C[C@H](Cl)[C@H]1Cl (stereo partly specified) | 4.1 | 120 | 510 | –
CC1Cc2[nH]c(=O)c(=O)cc(O)c2CC1C (stereo unspecified) | 120 | 44 | 5300 | –
